Values after ≈ are worked out from the molar mass of the structure shown.
How the values were obtained:
Canis familiaris = test: Volume of distribution at steady state in iv or po dosed Mongrel dog; type: ADME, organism-based, Canis lupus familiaris; settings: in vivo
How it was run: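 IV and PO pharmacokinetics in female mongrel dogs, n = 1–2. The oral dose was a 2–3 mg/kg solution. Vss and oral bioavailability were determined.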

Cytochrome P450 1A2 = target: T1, Cytochrome P450 1A2 (Homo sapiens, UniProt P05177); test: Inhibition of CYP1A2 (unknown origin); type: ADME
T1 sequence (P05177 whole entry): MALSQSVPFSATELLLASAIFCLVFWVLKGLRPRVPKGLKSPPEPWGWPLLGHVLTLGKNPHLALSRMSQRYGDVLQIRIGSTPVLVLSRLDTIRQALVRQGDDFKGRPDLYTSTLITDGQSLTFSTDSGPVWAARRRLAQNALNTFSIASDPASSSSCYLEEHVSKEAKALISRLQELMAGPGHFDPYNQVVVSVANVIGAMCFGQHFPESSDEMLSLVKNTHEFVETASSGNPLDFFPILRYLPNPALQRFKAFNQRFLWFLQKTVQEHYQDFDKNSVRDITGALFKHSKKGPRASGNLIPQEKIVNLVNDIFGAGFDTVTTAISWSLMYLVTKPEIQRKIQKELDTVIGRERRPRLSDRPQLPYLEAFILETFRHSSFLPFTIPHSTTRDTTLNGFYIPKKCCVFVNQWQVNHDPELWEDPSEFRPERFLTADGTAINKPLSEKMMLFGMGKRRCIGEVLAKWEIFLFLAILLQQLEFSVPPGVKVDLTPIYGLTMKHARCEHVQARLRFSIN

[1] = target: T2, Muscarinic acetylcholine receptor M4 (Homo sapiens, UniProt P08173); test: Positive allosteric modulation of human M4 receptor expressed in CHO cells co-expressing Gqi5 assessed as increase in acetylcholine-induced calcium mobilization
T2 sequence (P08173 whole entry): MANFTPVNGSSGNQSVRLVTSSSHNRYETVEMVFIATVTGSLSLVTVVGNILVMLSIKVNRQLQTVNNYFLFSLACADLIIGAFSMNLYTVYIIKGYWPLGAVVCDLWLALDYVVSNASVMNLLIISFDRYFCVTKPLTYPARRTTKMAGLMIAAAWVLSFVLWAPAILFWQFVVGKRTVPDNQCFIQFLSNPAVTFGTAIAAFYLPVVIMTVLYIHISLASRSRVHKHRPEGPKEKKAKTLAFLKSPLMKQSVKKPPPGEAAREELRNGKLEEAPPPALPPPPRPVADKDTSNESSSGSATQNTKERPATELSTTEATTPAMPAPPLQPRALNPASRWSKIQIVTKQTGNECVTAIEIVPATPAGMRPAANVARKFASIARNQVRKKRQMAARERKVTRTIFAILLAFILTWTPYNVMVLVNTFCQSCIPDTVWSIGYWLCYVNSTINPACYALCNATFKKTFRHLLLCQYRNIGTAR

Cytochrome P450 2C9 = Cytochrome P450 2C9 (Homo sapiens, UniProt P11712); test: Time-dependent inhibition of CYP2C9 (unknown origin); type: ADME
Chain of Cytochrome P450 2C9 (P11712 whole entry): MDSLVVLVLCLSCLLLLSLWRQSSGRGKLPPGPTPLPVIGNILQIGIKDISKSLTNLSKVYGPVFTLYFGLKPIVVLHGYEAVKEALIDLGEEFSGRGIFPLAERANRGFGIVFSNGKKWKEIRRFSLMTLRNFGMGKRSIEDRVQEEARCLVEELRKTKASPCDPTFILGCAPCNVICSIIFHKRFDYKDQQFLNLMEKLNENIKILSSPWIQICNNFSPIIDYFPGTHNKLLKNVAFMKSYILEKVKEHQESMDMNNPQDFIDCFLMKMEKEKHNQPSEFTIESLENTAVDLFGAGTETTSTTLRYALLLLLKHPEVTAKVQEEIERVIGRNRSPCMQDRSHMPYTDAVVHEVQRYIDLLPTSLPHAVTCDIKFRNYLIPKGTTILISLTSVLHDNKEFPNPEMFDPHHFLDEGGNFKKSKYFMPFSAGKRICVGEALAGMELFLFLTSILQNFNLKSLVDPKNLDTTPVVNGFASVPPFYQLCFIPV

[2] = target: Sodium-dependent dopamine transporter (Homo sapiens, UniProt Q01959); test: Displacement of [3H]BTCP from human recombinant dopamine transporter expressed in CHO cells; type: cell-based
Chain of Sodium-dependent dopamine transporter (Q01959 whole entry): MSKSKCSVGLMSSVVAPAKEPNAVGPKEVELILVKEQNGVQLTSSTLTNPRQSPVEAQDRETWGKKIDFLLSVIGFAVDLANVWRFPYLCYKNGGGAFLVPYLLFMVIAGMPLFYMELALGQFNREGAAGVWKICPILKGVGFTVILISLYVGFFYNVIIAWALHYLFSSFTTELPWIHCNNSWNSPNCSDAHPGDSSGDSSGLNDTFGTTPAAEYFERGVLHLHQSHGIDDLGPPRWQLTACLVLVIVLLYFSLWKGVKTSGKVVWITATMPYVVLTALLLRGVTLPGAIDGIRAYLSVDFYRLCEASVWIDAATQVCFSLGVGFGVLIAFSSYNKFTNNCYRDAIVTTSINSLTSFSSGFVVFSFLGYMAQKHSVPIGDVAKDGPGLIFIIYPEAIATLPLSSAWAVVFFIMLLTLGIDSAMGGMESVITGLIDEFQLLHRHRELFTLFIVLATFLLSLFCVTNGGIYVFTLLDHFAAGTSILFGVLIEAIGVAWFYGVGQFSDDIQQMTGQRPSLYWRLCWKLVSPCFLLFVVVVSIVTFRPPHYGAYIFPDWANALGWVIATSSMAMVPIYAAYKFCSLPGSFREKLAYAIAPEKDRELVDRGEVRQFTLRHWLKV

Rattus norvegicus [3] = test: Reversal of amphetamine-induced hyperlocomotion in Sprague-Dawley rat at 0.1 mg/kg, po pretreated 30 mins post habituation in the chamber followed by amphetamine injection after 30 mins measured after 60 mins; type: functional
How it was run: (§1)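 Male Sprague-Dawley rats, n = 6–24 per dose group, were habituated in the chamber for 30 min. The compound or vehicle (10% tween-80 in water, v/v) was then given orally. Amphetamine 0.75 mg/kg was injected subcutaneously 30 min later. Total ambulations over t = 60–120 min gave % reversal of AHL, reported as mean ± SEM.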

[4] = Aqueous solubility of the compound at pH 7.4; type: physicochemical; settings: buffer
[5] = Clearance in Sprague-Dawley rat; type: ADME; settings: in vivo
How it was run: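 IV and PO pharmacokinetics in male Sprague-Dawley rats, n = 1–3. The oral dose was a 2–3 mg/kg solution. Plasma clearance, Vss and oral bioavailability were determined.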

Cytochrome P450 2D6 = Cytochrome P450 2D6 (Homo sapiens, UniProt P10635); test: Inhibition of CYP2D6 (unknown origin); type: ADME
Chain of Cytochrome P450 2D6 (P10635 whole entry): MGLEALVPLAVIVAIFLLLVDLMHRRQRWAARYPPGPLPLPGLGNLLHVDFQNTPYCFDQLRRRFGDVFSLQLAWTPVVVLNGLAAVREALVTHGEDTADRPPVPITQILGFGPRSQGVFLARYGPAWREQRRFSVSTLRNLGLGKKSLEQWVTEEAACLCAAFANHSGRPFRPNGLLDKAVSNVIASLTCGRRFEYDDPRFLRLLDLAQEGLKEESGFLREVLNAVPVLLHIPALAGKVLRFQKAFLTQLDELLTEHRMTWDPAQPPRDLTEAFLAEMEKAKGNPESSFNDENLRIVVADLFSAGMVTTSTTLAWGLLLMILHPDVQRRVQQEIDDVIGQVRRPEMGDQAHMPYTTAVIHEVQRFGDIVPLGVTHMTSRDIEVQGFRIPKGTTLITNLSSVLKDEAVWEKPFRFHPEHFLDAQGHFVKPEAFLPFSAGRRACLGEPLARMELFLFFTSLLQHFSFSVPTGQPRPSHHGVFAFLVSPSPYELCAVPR

[6] = target: T3, Muscarinic acetylcholine receptor M4 (Homo sapiens) (UniProt P08173); test: Positive allosteric modulation of human M4 receptor expressed in CHO cells co-expressing Gqi5 assessed as increase in acetylcholine-induced calcium mobilization relative to acetylcholine; type: functional, cell-based
T3 sequence (whole entry): T2 sequence (P08173 whole entry)
How it was run: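 Calcium mobilization in CHO cells stably co-expressing hM4 and Gqi5, tested in the presence of a fixed EC20 concentration of acetylcholine. Values are means of three independent experiments, each run in triplicate.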

Rattus norvegicus [7] = test: Reversal of amphetamine-induced hyperlocomotion in Sprague-Dawley rat at 10 mg/kg, po pretreated 30 mins post habituation in the chamber followed by amphetamine injection after 30 mins measured after 60 mins; type: functional; how it was run: as §1
Brain = test: Drug level in Sprague-Dawley rat brain at 0.3 mg/kg, po; type: ADME, organism-based; settings: in vivo, read-out: Drug uptake
Macaca fascicularis = organism: Macaca fascicularis; test: Activity at cynomolgus monkey M4 receptor assessed as acetylcholine-induced calcium mobilization
[8] = target: T3, Muscarinic acetylcholine receptor M4 (Homo sapiens); test: Activity at human M4 receptor assessed as acetylcholine-induced calcium mobilization; type: functional

Cc1nnc2sc(C(=O)NC3CN(c4cccc(F)c4F)C3)c(N)c2c1C
Vdss (Canis familiaris): 1.6 L/kg
IC50 (Cytochrome P450 1A2): 25 µM
EC50 [1]: 19 nM
TDI (Cytochrome P450 2C9): Not Active
IC50 [2]: 450 nM
Activity (Rattus norvegicus [3]): 24%
solubility [4]: 1.8 µM (≈ 0.701 µg/mL)
clearance [5]: 16 mL/min/kg
IC50 (Cytochrome P450 2D6): 14 µM
%max [6]: 88%
Activity (Rattus norvegicus [7]): 64%
concentration (Brain): 37 nM
Kb (Macaca fascicularis): 890 nM
Kb [8]: 2000 nM

— ChEMBL document CHEMBL4033702, “Challenges in the development of an M4 PAM preclinical candidate: The discovery, SAR, and in vivo characterization of a series of 3-aminoazetidine-derived amides” (Bioorg Med Chem Lett, 2017)
